{"source": "ChEMBL document CHEMBL1135893", "about": "“Synthesis and mode of action of hydrophobic derivatives of the glycopeptide antibiotic eremomycin and des-(N-methyl-D-leucyl)eremomycin against glycopeptide-sensitive and -resistant bacteria” (J Med Chem, 2002)", "key": {"Staphylococcus aureus [1]": {"test_system": "Staphylococcus aureus", "assay": "Antibacterial activity evaluated as minimum inhibitory concentration against 3797 Staphylococcus aureus (GISA)", "assay_type": "functional", "design": "unit not given beside the values", "how_it_was_run": "(§1)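 Broth microdilution in Mueller Hinton broth per NCCLS procedure; repeat results usually identical, always within 2-fold. GISA strains 3797 (HIP-5836 New Jersey) and 3798 (HIP-5827 Michigan); 533 S. epidermidis and 602 S. haemolyticus are clinical isolates; vancomycin-resistant enterococci have confirmed genotype.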"}, "Enterococcus faecalis [2]": {"test_system": "Enterococcus faecalis", "assay": "Antibacterial activity evaluated as minimum inhibitory concentration against 559 Enterococcus faecalis (GSE)", "assay_type": "functional", "design": "unit not given beside the values", "how_it_was_run": "as §1"}, "[3]": {"test_system": "Staphylococcus epidermidis", "assay": "Antibacterial activity evaluated as minimum inhibitory concentration against 533 Staphylococcus epidermidis", "assay_type": "functional", "how_it_was_run": "as §1"}, "Enterococcus faecium [4]": {"test_system": "Enterococcus faecium", "assay": "Antibacterial activity evaluated as minimum inhibitory concentration against 568 Enterococcus faecium (GSE)", "assay_type": "functional", "how_it_was_run": "as §1"}, "Enterococcus faecium [5]": {"test_system": "Enterococcus faecium", "assay": "Antibacterial activity evaluated as minimum inhibitory concentration against 569 Enterococcus faecium (GRE)", "assay_type": "functional", "how_it_was_run": "as §1"}, "Nucleic Acid [6]": {"test_system": "Nucleic Acid", "assay": "Ratio UDP-MurNAc-tetrapeptide to UDP-MurNAc-Pentapeptide", "assay_type": "nucleic-acid assay"}, "Nucleic Acid [7]": {"test_system": "Nucleic Acid", "assay": "Inhibition of the peptidoglycan synthesis in the absence of dipeptide bonding using UDP-MurNAc-tetrapeptide", "assay_type": "nucleic-acid assay", "how_it_was_run": "(§2)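 Peptidoglycan synthesis run on filter plates with E. coli OV58 (pTA9) membranes, UDP-MurNAc-pentapeptide or UDP-MurNAc-tetrapeptide plus UDP-N-acetyl-[14C]-D-glucosamine as substrates; radiolabel incorporation into peptidoglycan measured. IC50 from at least six drug concentrations in duplicate, fitted by four-parameter logistic nonlinear regression.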"}, "Nucleic Acid [8]": {"test_system": "Nucleic Acid", "assay": "Inhibition of the peptidoglycan synthesis in the absence of dipeptide bonding using UDP-MurNAc-pentapeptide", "assay_type": "nucleic-acid assay", "how_it_was_run": "as §2"}, "Staphylococcus aureus [9]": {"test_system": "Staphylococcus aureus", "assay": "Antibacterial activity evaluated as minimum inhibitory concentration against 3798 Staphylococcus aureus (GISA)", "assay_type": "functional", "design": "unit not given beside the values", "how_it_was_run": "as §1"}, "[10]": {"test_system": "Staphylococcus haemolyticus", "assay": "Antibacterial activity evaluated as minimum inhibitory concentration against 602 Staphylococcus haemolyticus", "design": "unit not given beside the values"}, "Enterococcus faecalis [11]": {"test_system": "Enterococcus faecalis", "assay": "Antibacterial activity evaluated as minimum inhibitory concentration against 560 Enterococcus faecalis (GRE)", "assay_type": "functional", "how_it_was_run": "as §1"}}}
{"smiles": "CCCCCCCCCCN[C@]1(C)C[C@H](O[C@@H]2[C@H](Oc3c4cc5cc3Oc3ccc(cc3Cl)[C@@H](O)[C@@H](NC(=O)[C@@H](CC(C)C)NC)C(=O)N[C@@H](CC(N)=O)C(=O)N[C@H]5C(=O)N[C@H]3C(=O)N[C@H](C(=O)N[C@H](C(=O)O)c5cc(O)cc(O)c5-c5cc3ccc5O)[C@H](O[C@H]3C[C@@](C)(N)[C@@H](O)[C@@H](C)O3)c3cccc(c3)O4)O[C@@H](CO)[C@H](O)[C@H]2O)O[C@H](C)[C@@H]1O", "values": [{"measurement": "MIC", "setting": "Staphylococcus aureus [1]", "result": 4}, {"measurement": "MIC", "setting": "Enterococcus faecalis [2]", "result": 0.5}, {"measurement": "MIC", "setting": "[3]", "result": 0.5}, {"measurement": "MIC", "setting": "Enterococcus faecium [4]", "result": 0.5}, {"measurement": "MIC", "setting": "Enterococcus faecium [5]", "result": 4}, {"measurement": "Ratio", "setting": "Nucleic Acid [6]", "result": 7.3}, {"measurement": "IC50", "setting": "Nucleic Acid [7]", "result": 13.3, "unit": "µM"}, {"measurement": "IC50", "setting": "Nucleic Acid [8]", "result": 1.8, "unit": "µM"}, {"measurement": "MIC", "setting": "Staphylococcus aureus [9]", "result": 4}, {"measurement": "MIC", "setting": "[10]", "result": 0.5}, {"measurement": "MIC", "setting": "Enterococcus faecalis [11]", "result": 8}]}
